Compound activity: PubChem BioAssay, The Scripps Research Institute Molecular Screening Center
CHRM5 PAM = positive allosteric modulators of human muscarinic M5 receptor; P08912; CHO-K1 hM5, Fluo-8 calcium, ACh EC20 PAM; 0% = ACh EC20, 100% = ACh EC100; activation, % at 3 µM; 360,000 tested, 0.3% active;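 active means activation above the run cutoff, the mean activation of all test compounds plus 3 SD, cut at about 18% in these data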
Target sequence (P08912 whole entry, looked up): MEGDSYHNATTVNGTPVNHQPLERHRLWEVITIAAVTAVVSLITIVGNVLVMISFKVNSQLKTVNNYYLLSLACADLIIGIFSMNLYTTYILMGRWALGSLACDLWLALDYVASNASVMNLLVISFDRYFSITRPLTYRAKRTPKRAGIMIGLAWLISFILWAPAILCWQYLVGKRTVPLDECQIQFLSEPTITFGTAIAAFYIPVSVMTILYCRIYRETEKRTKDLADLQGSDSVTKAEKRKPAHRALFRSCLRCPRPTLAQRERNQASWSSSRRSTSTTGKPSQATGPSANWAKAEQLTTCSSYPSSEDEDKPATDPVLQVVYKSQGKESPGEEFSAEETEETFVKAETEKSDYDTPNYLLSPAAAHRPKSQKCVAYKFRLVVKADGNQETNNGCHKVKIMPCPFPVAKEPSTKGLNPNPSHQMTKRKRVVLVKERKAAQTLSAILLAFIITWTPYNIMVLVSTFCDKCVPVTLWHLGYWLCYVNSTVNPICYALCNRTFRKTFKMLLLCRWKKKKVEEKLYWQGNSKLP
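Measured by: Fluo-8 calcium fluorescence; material: human M5 receptor in CHO-K1 cells; schedule: Post-acetylcholine fluorescence recording 140 s; benchmarks: low control EC20 acetylcholine (0%), high control EC100 acetylcholine (100%); read-out: Max/basal fluorescence ratio as % of EC20–EC100 ACh window; compound: single dose, 3 µM nominal final test concentration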
M5 ag = CHRM5 agonism in calcium assay; P08912; CHO-K1 hM5 cells, Fluo-8 calcium fluorescence; 0% DMSO wells, 100% maximal acetylcholine response; activation, % at 3 µM; 360,000 tested, 0.19% active; AID 624037;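 active means activation above the run's mean over test compounds plus 3 SD, cut at about 23% in these data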;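 further: signal is peak over basal fluorescence ratio across the kinetic read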
CHRM4 agonist = agonists of human muscarinic M4 receptor (CHRM4) | P08173 | CHO-K1 hM4/Gqi5, Fluo-8 calcium fluorescence; vehicle 0%, full acetylcholine response 100% | activation, % at 3 µM | 360,000 tested, 0.14% active | AID 624127;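 active means activation above the run mean over all test wells plus 3 SD, cut at about 32% in these data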;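 further: peak over basal fluorescence ratio per well then scaled between controls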
CHRM4 PAM = CHRM4 positive allosteric modulation. P08173. CHO-K1 hM4/Gqi5, Fluo-8 calcium fluorescence, ACh EC20; 0% = ACh EC20, 100% = maximal ACh. activation, % at 3 µM. 360,000 tested, 0.4% active. AID 624126;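 active means activation above its plate's cutoff, the mean activation of sample wells plus 3 SD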
CHRM5 antagonist = antagonists of human muscarinic M5 receptor (CHRM5); P08912; CHO-hM5 cells, Fluo-8 calcium fluorescence, ACh EC80; 360,000 tested, 0.59% active; inhibition, % at 3 µM;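 active means inhibition above a per-plate cutoff, the mean of that plate's test compounds plus 3 SD, cut at about 27% in these data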
CHRM4 antagonist = CHRM4 antagonism in calcium assay. P08173. CHO-hM4 cells, ACh EC80, Fluo-8 calcium fluorescence. inhibition, % at 3 µM. 360,000 tested, 0.73% active. AID 624125;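 active means inhibition above its plate's cutoff, the mean inhibition of sample wells plus 3 SD, cut at about 27% in these data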
Of the large screens only hits and unclear results are named; the others gave an inactive call. This is a sample that favours compounds with a hit; in the whole collection about 1.8% have one here.

COCCNC(=O)C1CCCN(C(=O)c2cc(C)nn2C(C)(C)C)CC1 (stereo not given)	none
CCCNC(=O)c1ccc(C2SCC(=O)N2CCc2ccccc2)cc1 (stereo not given)	none
CCC(C)C(NC(=O)C1CCC(C)CC1)C(=O)NC(C(=O)OC)C(C)C (stereo not given)	CHRM4 PAM 20
O=S(=O)(NCc1ccccn1)c1ccccn1	none
COc1ccc(-c2nc3ccc(Cl)cn3c2Cc2cccc(F)c2)cc1OC	none
CC1=CC(C)(C)N(C(=O)c2ccccc2)c2ccc(C)cc21	M5 ag 23
Oc1ccccc1/C=N/N1CCCCC1	CHRM5 antagonist 30
CCCc1cc(=O)[nH]c(SCC(=O)N(C)CC(=O)Nc2ccc(F)cc2)n1	none
Cc1cccc(N/C(N)=N/c2nc(C)cc(C)n2)c1	CHRM4 agonist 37
COc1ccc(C(=O)OC2CCN(C)CC2)cc1	CHRM4 PAM 31
O=C(Nc1nccs1)c1sc2cc(Cl)ccc2c1Cl	CHRM5 PAM 23, CHRM4 PAM 25
Cc1cc(NC(=O)c2cccnc2)ccc1NC(=O)c1cc2ccccc2o1	CHRM4 agonist 33
CN1CCN(C(=O)C2=C[C@@H](c3coc4ccccc4c3=O)C[C@@H](OCCCCO)O2)CC1	CHRM4 PAM 24
CSCCC(NC(=O)COc1ccccc1)C(=O)NC1CCC(C)CC1 (stereo not given)	none
O=C(C1CCN(c2ccc(N3CCOCC3)nn2)CC1)N1CCc2ccccc2C1	CHRM4 antagonist 46.4
Cc1cc(NC(=O)c2cc([N+](=O)[O-])cc([N+](=O)[O-])c2)no1	CHRM4 PAM 15
CC(C)c1ccc(NC(=O)CSc2nc(=O)[nH]c3c2CCCC3)cc1	M5 ag 44.9, CHRM4 PAM 28.1
Nc1cc(=O)[nH]c(SCc2ccc(Cl)cc2Cl)n1	CHRM5 antagonist 30
CCN(CC)S(=O)(=O)c1ccc(C(=O)NCC(c2cccs2)N2CCOCC2)cc1 (stereo not given)	CHRM4 antagonist 39
CCn1cc([N+](=O)[O-])c(C(=O)N2CCCc3ccccc32)n1	CHRM4 PAM 22.0
CC(C)(CN1CCN(c2ccccc2)CC1)NS(=O)(=O)c1ccccc1	CHRM4 antagonist 31.1
O=S1(=O)N=C(Nc2ccc(O)cc2)c2ccccc21	CHRM5 PAM 21
CCCCn1cnc2c1c(=O)[nH]c(=O)n2CCCC	CHRM5 PAM 19
O=C(CCN1C(=O)NC2(CCCC2)C1=O)Nc1cccc(S(=O)(=O)N2CCOCC2)c1	none
CC(OC(=O)CCCN=C1NS(=O)(=O)c2ccccc21)C(=O)c1ccccc1 (stereo not given)	M5 ag 25.7
O=[N+]([O-])c1ccc(S(=O)(=O)c2cccc(C(F)(F)F)c2)nc1	CHRM4 antagonist 45.6
CCOc1ccc(CCNC(=O)c2cccs2)cc1OCC	none
CCc1nc2ccc(C(=O)NCc3ccc(OC)cc3)cn2c1N(C)Cc1ccc(OC)cc1	none
O=C(/C=C/c1ccccc1)CC(O)(c1ccccc1)C(F)(F)C(F)F (stereo not given)	CHRM4 antagonist 47
NC(=O)N1c2ccccc2C=Cc2ccccc21	none
CCOC(=O)c1ccc(N=C2C(=S)N(c3ccc(C(=O)OCC)cc3)C(=N)N2/N=C/c2ccccc2)cc1	CHRM5 antagonist 87.0, CHRM4 antagonist 99.3
O=C(NCc1ccc2c(c1)OCO2)c1nnc(Cc2ccc(F)cc2)o1	none
CCN1CCC2(CC1)N=C(c1ccc(F)cc1)C(=S)N2C(=O)c1ccc(C(C)(C)C)cc1	CHRM5 antagonist 76
O=C(Nc1ccccc1N1CCOCC1)c1ccccc1NS(=O)(=O)c1ccc(F)c(F)c1	CHRM5 PAM 36
Cc1ccc(F)cc1CNC(=O)c1cc(COc2ccc3ncccc3c2)on1	CHRM5 antagonist 56, CHRM4 antagonist 43
CN(C(=O)COc1ccccc1C(=O)NCCOc1ccccc1)c1ccccc1	CHRM5 antagonist 43, CHRM4 antagonist 60
CCN(C(=O)COC(=O)/C(C#N)=C/c1cc(C)n(CCOC)c1C)c1c(N)n(Cc2ccccc2)c(=O)[nH]c1=O	none
CCCCn1c(N)c(N(CCOC)C(=O)c2cc3c(s2)CCCCC3)c(=O)[nH]c1=O	CHRM4 PAM 23.8
O=C(NCc1ccccc1)NC12CC3CC(CC(C3)C1)C2	CHRM5 PAM 19.7
O=C(/C=C/c1ccc(F)cc1)NC(=S)NNC(=O)c1cnccn1	CHRM4 antagonist 30.0
O=C(COC(=O)C1CC1)Nc1ccc(OC(F)F)cc1	CHRM4 antagonist 29
CC(=O)Nc1nc(-c2cccc3ccccc23)cs1	none
Cc1ccc2c(C)c(C(=O)Nc3ccc(S(N)(=O)=O)cc3)oc2c1C	CHRM5 PAM 27.1
COc1ccc(CCNc2ncnc3[nH]ncc23)cc1OC	none
Oc1c(Cl)cc(Cl)cc1CNc1ccccn1	none
COc1cc(-c2cc(C(=O)NCc3ccco3)c3ccccc3n2)cc(OC)c1OC	none
Cc1ccc(OCCCCNC(C)(C)C)c([N+](=O)[O-])c1	CHRM5 antagonist 27
COc1ccc(CCNc2ncnc3sc(C)cc23)cc1OC	CHRM5 antagonist 37.1, CHRM4 antagonist 26.9
CC(=O)Nc1ccc(NC(=O)CSc2nc(=O)n(Cc3cccnc3)c3c2CCC3)cc1	none
COc1ccc(C(=O)/C=C/c2ccc3c(c2)OCCO3)cc1	none
CCOc1cc(N(CC)CC)ccc1/C=C(/C#N)c1nc2ccccc2[nH]1	none
C(=C\c1ccccc1)/CN1CCN(C(c2nnnn2C2CCCCC2)C2CC2)CC1 (stereo not given)	none
Cc1c(C(=O)NCc2ccc3c(c2)OCO3)oc2ccc(S(=O)(=O)N3CCCC3)cc12	none
COc1ccc(N2CCN(S(=O)(=O)c3c(C)nc4sccn4c3=O)CC2)cc1	none
COc1cccc(Nc2nc(C(N)Cc3ccc(C(F)(F)F)cc3)cs2)n1 (stereo not given)	none
CCc1ccc(NC(=O)C(CC)c2ccccc2)cc1 (stereo not given)	M5 ag 24
N#Cc1c(SCC(=O)Nc2nccs2)nc2c(c1-c1ccco1)CCCC2	none
COc1cccc(CNC(=O)c2cc(S(=O)(=O)N3CCCCC3)ccc2C)c1	none
COc1ccc(/C=C/C(=O)CC(O)(c2ccccc2)C(F)(F)F)cc1 (stereo not given)	none
O=C(O)CSCC(=O)N1N=C2/C(=C/c3ccccc3)CCCC2C1c1ccccc1 (stereo not given)	CHRM4 PAM 16.1
